Activity calls are given as the source filed them. No cut-off for these calls is given here.
How the values were obtained:
[1] = system: Canis familiaris; experiment: The changes in canine renal function that were monitored over the 2-h interval following 146 umol/kg intravenous administration.; assay type: functional, Canis lupus familiaris
Procedure, shortened: (§1)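 Dogs received the maleimide into the jugular vein at 73.0 or 146 µmol/kg over 10 min, dissolved in 0.9% saline with an equivalent amount of NaHCO3. Urine was collected in 10-min periods for 2 h. Read-outs were urine flow, urinary pH, GFR (inulin clearance), and Na, K (flame photometry) and Cl excretion. Each value is the change from the immediately preceding pretreatment period, analysed by Dunnett's test.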

[2] = system: Canis familiaris; experiment: The changes in canine renal function that were monitored over the 2-h interval following 20 umol/kg renal arterial administration; no change; assay type: functional, organism-based; settings: Canis lupus familiaris
[3] = Half life period with L-Lys; activity expressed in terms of rx, no rx means no reaction; assay type: ADME
[4] = Half life period with Glutathione (GSH); activity expressed in terms of rx, no rx means no reaction; assay type: ADME
[5] = system: Canis familiaris; experiment: The changes in canine renal function that were monitored over the 2-h interval following 73 umol/kg intravenous administration.; assay type: functional, Canis lupus familiaris; procedure, shortened: as §1
[6] = system: Canis familiaris; experiment: The changes in canine renal function that were monitored over the 2-h interval following 20 umol/kg renal arterial administration; NC=no change; assay type: functional, organism-based; settings: Canis lupus familiaris

Compound | Change [2] | also measured
CC1=CC(=O)N(c2ccc(C(=O)O)cc2C)C1=O | inactive | Change [1]: 5
CC1=C(C)C(=O)N(c2ccc(C(=O)O)cc2)C1=O | inactive | –
O=C(O)c1ccc(N2C(=O)C=CC2=O)cc1 | inactive | –
CC1=CC(=O)N(c2ccc(C(=O)NCC(=O)O)cc2)C1=O | inactive | –
CC1=CC(=O)N(c2ccc(C(=O)O)cc2)C1=O | inactive | –
CC1=C(C)C(=O)N(c2ccc(C(=O)NCC(=O)O)cc2)C1=O | inactive | T1/2 [3]: No RX; T1/2 [4]: No RX
O=C(O)CNC(=O)c1ccc(N2C(=O)C=CC2=O)cc1 | – | Change [5]: ~-5; Change [6]: inactive

Reference: ChEMBL document CHEMBL1122314, “Acute effects of alkylating agents on canine renal function: specifically designed synthetic maleimides” (J Med Chem, 1983)
